Screens: PubChem, The Scripps Research Institute Molecular Screening Center
Compounds with a hit are over-represented: about 4.7% of the library has one in this group of screens.
FXN GAA850 act = FXN promoter activators, primary screen, cell-based, luciferase luminescence, HEK293 lucGAA850; HEK293 lucGAA850 FXN promoter luciferase reporter, 24 h; percent of 10 µM SAHA response; activation, % at 6 µM; 360,000 tested, 0.56% active; AID 540364, 2011;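 active means activation above the average of all compounds screened plus 3 SD, cutoff fixed separately per campaign, cut at about 7.5% in these data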;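 further: 0% = DMSO wells and 100% = 10 µM SAHA wells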
MC4R antag cAMP = MC4R antagonists of cAMP signaling, primary screen, cell-based, TR-FRET, antagonist arm of biased-ligand search. 360,000 tested, 0.48% active. inhibition, % at 6.5 µM. Melanocortin receptor 4 (Homo sapiens), P32245. MC4R-expressing cells, MTII-stimulated cAMP, LANCE TR-FRET;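 active means inhibition above its plate's cutoff, the mean of tested wells on that plate plus 3 SD, cut at about 29% in these data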;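 further: 0% = Melanotan II alone and 100% = Melanotan II plus saturating MCL0020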
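Assay system: U2OS-MC4R stable cell line; Also added: Melanotan II; Technique: Eu-cAMP/anti-cAMP TR-FRET, emission 671 nm; Times: 30-min compound, 1-h challenge, 1-h detection, room temperature.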
AHR act = AHR activators, primary screen, cell-based, luminescence, luciferase reporter, human; Aryl hydrocarbon receptor (Homo sapiens), P35869; AHR-responsive luciferase reporter cells; activation, % at 5 µM; 320,000 tested, 2.5% active; AID 2796, 2010; in the data active means activation above about 47%;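 further: 0% = vehicle wells and 100% = reference agonist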
MC4R barr agon = MC4R agonists recruiting beta-arrestin, primary screen, cell-based, luminescence, agonist arm of biased-ligand search | Melanocortin receptor 4 (Homo sapiens), P32245 | U2OS MC4R beta-arrestin complementation; percent of melanotan II response, DMSO zero | 360,000 tested, 0.98% active | activation, % at 8.9 µM;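 active means activation above a per-plate cutoff, the mean activation of sample wells on that plate plus 3 SD, cut at about 8% in these data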
HTR2A ag = mouse Htr2a agonists via beta-arrestin recruitment, primary screen, cell-based, luminescence | 5-hydroxytryptamine receptor 2A (Mus musculus), P35363 | CHO-K1 mHTR2A beta-arrestin complementation; percent of 30 µM serotonin response | activation, % at 7.6 µM | 360,000 tested, 0.66% active | AID 624169, 2012;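 active means activation above a run cutoff, the mean activation of all tested compounds plus 3 SD, cut at about 14% in these data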;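 further: 0% = plate median of compound wells and 100% = 30 µM serotonin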
AHR act cf = AHR activators, confirmation, cell-based, luminescence, luciferase reporter, human; shares compounds with AHR act; human cells, AHR-responsive luciferase reporter; activation, % at 9 µM; 2,300 tested, 87% active; in the data active means activation above about 49%;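 further: HepG2 hepatoma cells carrying a DRE-driven firefly luciferase reporter; 0% = vehicle wells and 100% = reference agonist wells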
PXR act counter = human PXR activators, counter-screen for AHR activator project, cell-based, luciferase luminescence. cell-based PXR reporter. activation, % at 11.6 µM. shares compounds with AHR act. 2,300 tested, 88% active; in the data active means activation above about 11%;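 further: human hepatoma DPX-2 cells expressing full-length human PXR; 0% = DMSO and 100% = reference agonist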
Target sequence (O75469 whole entry, looked up): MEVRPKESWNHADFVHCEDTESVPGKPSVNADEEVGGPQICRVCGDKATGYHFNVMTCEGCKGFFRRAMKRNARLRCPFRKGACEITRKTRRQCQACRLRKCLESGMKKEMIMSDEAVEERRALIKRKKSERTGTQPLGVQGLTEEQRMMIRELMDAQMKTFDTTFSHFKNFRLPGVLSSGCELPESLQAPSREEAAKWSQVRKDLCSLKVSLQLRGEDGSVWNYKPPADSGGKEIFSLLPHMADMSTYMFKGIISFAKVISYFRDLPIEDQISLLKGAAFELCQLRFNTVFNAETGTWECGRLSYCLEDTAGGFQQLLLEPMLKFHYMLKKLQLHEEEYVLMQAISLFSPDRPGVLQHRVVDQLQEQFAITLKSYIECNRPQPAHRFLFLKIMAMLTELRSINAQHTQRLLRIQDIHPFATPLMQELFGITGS
Numbers without * were called inactive.

Screening O=S(=O)(Nc1ccc(-c2nc3cccnc3s2)cc1)c1cccs1 returned FXN GAA850 act 3, MC4R antag cAMP 15, AHR act 95*, MC4R barr agon 1, HTR2A ag 14, AHR act cf 98* and PXR act counter 29*.
Cc1ccc(S(=O)(=O)N(C)C[C@@H]2OCc3cnnn3CCCC(=O)N([C@H](C)CO)C[C@@H]2C)cc1 was read as FXN GAA850 act 0, MC4R antag cAMP 0, MC4R barr agon -1 and HTR2A ag -2.
Screening C/C(=N\NC(=O)c1ccccc1O)c1ccc(NC(=O)c2ccccc2)cc1 returned FXN GAA850 act 4, MC4R antag cAMP -3, MC4R barr agon -2 and HTR2A ag -2.
For O=C(NCCc1ccccn1)c1c(-c2ccsc2)sc2ccccc12 the results were FXN GAA850 act 1, MC4R antag cAMP 5, AHR act 128*, MC4R barr agon 2, HTR2A ag -3, AHR act cf 92* and PXR act counter 161*.
Screening CSCc1c(C(=O)Nc2ccc3c(c2)OCO3)oc2ccccc12 returned FXN GAA850 act 2, MC4R antag cAMP 6, AHR act 92*, MC4R barr agon 0, HTR2A ag 0, AHR act cf 109* and PXR act counter 45*.
For O=c1c(-c2cccnc2)nc2ccccc2n1C(c1ccccn1)c1nc2ccccc2[nH]1 (stereo not given) the results were HTR2A ag 1.
`Cn1cccc1C(=O)NC1CCCCC1` gave FXN GAA850 act 5, MC4R antag cAMP 1, AHR act 12, MC4R barr agon -1 and HTR2A ag -3.
For O=C(CCn1cnnn1)N1CCCC(Nc2ccc(F)c(F)c2)C1 (stereo not given) the results were FXN GAA850 act -2, MC4R antag cAMP 7, AHR act 0, MC4R barr agon 1 and HTR2A ag 9.
Cc1ccc2nc(SCC(=O)Nc3ccc(F)c([N+](=O)[O-])c3)[nH]c2c1 was read as FXN GAA850 act 0, MC4R antag cAMP 13, AHR act 99*, MC4R barr agon -3, HTR2A ag -2, AHR act cf 114* and PXR act counter 27*.
Screening COc1cccc(C(NC(C)=O)c2nc(-c3ccncc3)cs2)c1 (stereo not given) returned FXN GAA850 act 0, MC4R antag cAMP 3, MC4R barr agon 2 and HTR2A ag 7.
Screening CC(C)c1ccc(NC(=O)CCN2C(=O)[C@@H]3Cc4ccccc4CN3C2=O)cc1 returned FXN GAA850 act 0, MC4R antag cAMP 5, AHR act 89*, MC4R barr agon 1, HTR2A ag -5, AHR act cf 1 and PXR act counter 97*.
CCOC=C1C(=O)N(C(C)=O)c2cc(OC)c(OC)cc21 was read as FXN GAA850 act 1, MC4R antag cAMP -3, MC4R barr agon -1 and HTR2A ag -4.
For CN(C(=O)/C=C/c1ccc2c(c1)OCO2)c1ccccc1 the results were FXN GAA850 act 4, MC4R antag cAMP 10, AHR act 97*, MC4R barr agon -1, HTR2A ag -2, AHR act cf 79* and PXR act counter 114*.
For CCOC(=O)c1c2c(n(C)c1C)C(=O)C(=O)c1ccc(Br)cc1-2 the results were FXN GAA850 act -3, MC4R antag cAMP -2, AHR act 7, MC4R barr agon -1 and HTR2A ag -2.
Screening S=c1nc(COc2ccccc2)[nH]c2ccccc12 returned FXN GAA850 act 1, MC4R antag cAMP 13, AHR act 124*, MC4R barr agon 1, HTR2A ag 1, AHR act cf 125* and PXR act counter 14*.
